This passage reports ED50, EC50 and LC50 results from ChEMBL document CHEMBL1149056, “Bioactive annonaceous acetogenins from the bark of Xylopia aromatica” (J Nat Prod, 1994).

For orientation: LC50 means the concentration that kills 50% of the test population. Read a high LC50 as a less lethal substance.

≈ marks a conversion by molar mass, not a printed value.

In one data set the test system is MCF7. As to the kind of experiment: Cytotoxicity against human MCF7 cells after 7 days. The data set is classed as functional. The conditions noted are these: for EC50: Homo sapiens, MCF7, 168 h, read-out: ED50 (the source's name). The method in brief: (§1)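 Human solid tumor cell lines A-549 (lung carcinoma), MCF-7 (breast carcinoma) and HT-29 (colon adenocarcinoma) tested in seven-day cytotoxicity assays run at a cancer center cell culture laboratory, with adriamycin as positive control.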

The next data set relates to HT-29. The experiment in a line: Cytotoxicity against human HT-29 cells after 7 days. Conditions: for EC50: Homo sapiens, HT-29, 168 h, read-out: ED50 (the source's name). It counts as functional. Put shortly:
as §1

The subject of a further data set is A549. As to the kind of experiment: Cytotoxicity against human A549 cells after 7 days. It counts as functional. The conditions noted are these: for EC50: Homo sapiens, A549, 168 h, read-out: ED50 (the source's name). The method in brief:
as §1

Data set [1] is described as follows: Toxicity against brine shrimp larvae. Conditions: artemia, in vivo. It counts as organism-based.

For `CCCCCCCCCCCCCC[C@@H](O)[C@H]1CC[C@H]([C@H](O)CCCCCCC(O)CCC[C@@H](O)CC2=C[C@H](C)OC2=O)O1` (some centres undefined) [XYLOPIACIN], the ED50 with MCF7 amounted to 1.39 ×10⁻⁷ ug/ml; with A549, 1.36 ×10⁻⁶ ug/ml. Moreover, the EC50 with HT-29 came out at 0.111 µg/mL (≈ 0.178 µM). This molecule had an LC50 in data set [1] of 0.49 µg/mL (≈ 0.784 µM).
Consider `CCCCCCCCCCCCCC[C@@H](O)[C@H](O)CC[C@H](O)[C@@H]1CC[C@@H](CCCCC[C@@H](O)CC2=C[C@H](C)OC2=O)O1` [GIGANTETROCIN A], for which the EC50 in the data set with MCF7 was 0.63 µg/mL (≈ 1.06 µM); in the data set on A549, 0.25 µg/mL (≈ 0.419 µM). The ED50 in the data set on HT-29 is given as 4.1 ×10⁻⁵ ug/ml. In data set [1], this molecule returned a 50% lethal concentration (LC50) of 1.4 µg/mL (≈ 2.35 µM).
Take `CCCCCCCCCCCC[C@@H](O)[C@H]1CC[C@H]([C@H](O)CCCC[C@H](O)CCCCC[C@@H](O)CC2=CC(C)OC2=O)O1` (some centres undefined) [ANNONACIN]: the EC50 with MCF7 is 0.0024 µg/mL (≈ 0.00402 µM). Besides, the ED50 with HT-29 and in the data set with A549 was below 1 ×10⁻⁷ ug/ml throughout. The same molecule displayed an LC50 in data set [1] of 0.23 µg/mL (≈ 0.385 µM).
With `CCCCCCCCCCCCCCC(O)C(O)CC[C@H](O)[C@H]1CC[C@H](CCCCC[C@@H](O)CC2=C[C@H](C)OC2=O)O1` (some centres undefined) [GIGANTETRONENIN], the EC50 was determined as 0.603 µg/mL (≈ 1.01 µM) with MCF7, 0.0537 µg/mL (≈ 0.09 µM) in the data set on HT-29 and 0.0047 µg/mL (≈ 0.00787 µM) in the data set on A549.
Taken in the same sequence, the figures for `CCCCCCCCCCCC[C@H](O)[C@@H]1CC[C@@H]([C@@H](O)CCCCCCC(O)CCCCC[C@@H](O)CC2=C[C@H](C)OC2=O)O1` (some centres undefined) [ANNOMONTACIN] were 0.165 µg/mL (≈ 0.264 µM), 0.00258 µg/mL (≈ 0.00413 µM) and 0.00772 µg/mL (≈ 0.0124 µM).
Take `CCCCCCCCCCCCCC[C@@H](O)[C@H]1CC[C@H]([C@H](O)CCCCC(O)CCCCC[C@@H](O)CC2=C[C@H](C)OC2=O)O1` (some centres undefined) [XYLOMATICIN]: the ED50 in the data set on MCF7 is 1.47 ×10⁻⁶ ug/ml; in the data set with A549, 1.54 ×10⁻⁴ ug/ml. The EC50 in the data set with HT-29 was 0.304 µg/mL (≈ 0.486 µM). The same molecule registered an LC50 in data set [1] of 0.11 µg/mL (≈ 0.176 µM).
Consider `COc1cccc2c1C(=O)c1c(O)c3c(c(O)c1C2=O)C[C@@](O)(C(=O)CO)C[C@@H]3O[C@H]1C[C@H](N)[C@H](O)[C@H](C)O1` [DOXORUBICIN], for which the EC50 in the data set with MCF7 stood at 0.0228 µg/mL (≈ 0.0419 µM); in the data set with HT-29, 0.00279 µg/mL (≈ 0.00513 µM); in the data set with A549, 0.0011 µg/mL (≈ 0.00202 µM).
As for `CCCCCCCCCCCC[C@@H](O)[C@H]1CC[C@H]([C@H](O)CCCCCCC(O)CCC[C@@H](O)CC2=C[C@H](C)OC2=O)O1` (some centres undefined) [XYLOPIANIN], the EC50 is 18.5 µg/mL (≈ 30.9 µM) with MCF7, 6.63 µg/mL (≈ 11.1 µM) in the data set on HT-29 and 0.0426 µg/mL (≈ 0.0714 µM) in the data set on A549. This molecule also registered an LC50 in data set [1] of 0.33 µg/mL (≈ 0.553 µM).
